ROMK mod: human ROMK K+ channel modulation, primary screen; Tet-inducible ROMK, thallium flux fluorescence; actives lie on both sides; B-score at 10 µM; 130,000 compounds, 2% hits;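 active = signal ratio slope over the read window, or its plate-corrected B-score, at least 3 SD from the plate mean, either direction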;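 note: B-score of the F/F0 ratio slope over 7 to 12 s after thallium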
Target sequence (P48048 whole entry, looked up): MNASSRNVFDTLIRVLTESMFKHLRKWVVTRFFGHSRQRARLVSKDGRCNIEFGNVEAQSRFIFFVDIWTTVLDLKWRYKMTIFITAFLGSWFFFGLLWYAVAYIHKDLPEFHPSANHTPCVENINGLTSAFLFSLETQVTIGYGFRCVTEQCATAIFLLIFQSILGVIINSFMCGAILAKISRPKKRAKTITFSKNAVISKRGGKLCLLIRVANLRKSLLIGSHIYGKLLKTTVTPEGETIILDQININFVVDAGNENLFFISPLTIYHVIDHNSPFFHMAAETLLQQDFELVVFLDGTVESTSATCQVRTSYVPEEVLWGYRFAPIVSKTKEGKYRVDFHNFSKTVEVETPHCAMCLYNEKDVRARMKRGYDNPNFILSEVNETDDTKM
Calb biofilm kill: mixture kills Candida albicans biofilm cells | C. albicans biofilm persisters + clotrimazole, fluorescence viability; primary screen in compound mixtures of four per well | 120,000 compounds, 0.02% hits | inhibition, % at 7.6 µM;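 active = inhibition above 30.3% in the primary screen of four-compound pools, then above 30% when the compound was retested; inconclusive = passed the primary limit but could not be retested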;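 note: compounds exposed to preformed 24 h biofilms for 48 h; 0% = untreated biofilm control and 100% = clotrimazole plus chlorhexidine kill blank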
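Incubation: 24 h biofilm formation, then 48 h compound exposure, 37 °C | Material: C. albicans biofilms | Buffer or medium: RPMI/MOPS medium, pH 7.0 | Measured by: 2-h Alamar Blue fluorescence, 535/590 nm excitation/emission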
ROMK retest: retested hit modulating human ROMK potassium channel; shares compounds with ROMK mod; ROMK thallium flux, fluorescence ratio; active compounds read low; normalized thallium flux (F/F0 slope) at 10 µM; 3,000 compounds, 54% hits; AID 1917;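 active = Flux at 10 µM at least 3 SD below or above vehicle control mean in one or both replicates; inconclusive = no clear call, values can overlap the other calls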
Starred values were filed as active, the others as inactive. Only a selection was taken, and hits are over-represented in it overall.

What do the screens show for `Cc1ccc(N2C(=O)C3C=NNC3C2=O)cc1` (stereo unspecified)?
ROMK mod: 0.701; Calb biofilm kill: 11.0

What do the screens show for `c1ccc2nc3c(cc2c1)CCCCC3`?
Calb biofilm kill: 16.7; ROMK retest: 0.0738

Results for O=C(NCc1ccccc1Cl)C1CC(=O)N(Cc2ccccc2)C1 (stereo unspecified) ?
ROMK mod: 0.729; Calb biofilm kill: 10.0

How did COc1ccc(NC2c3ccccc3C(=O)N2Cc2ccccc2Cl)cc1OC (stereo unspecified) do in these assays?
ROMK mod: -0.273; Calb biofilm kill: 27.1

What do the screens show for `COc1ccccc1OCCn1c(C(C)O)nc2ccccc21` (stereo unspecified)?
ROMK mod: -4.94*; ROMK retest: 0.0657*

How did COc1ccc(C2C(C#N)=C(N)Oc3cc(C)n(Cc4ccncc4)c(=O)c32)cc1 (stereo unspecified) do in these assays?
ROMK mod: -1.69

How did Cn1c(O)c(N=Nc2ccc(F)cc2)c2ccccc21 do in these assays?
ROMK mod: -1.8; Calb biofilm kill: 13.3

Results for COC(=O)CSc1nc(C)cc(C(F)(F)F)c1C#N ?
ROMK retest: 0.0733

How did COc1cc2oc3ccccc3c2cc1N(CC(=O)N(C)C)S(=O)(=O)c1ccc(C)cc1 do in these assays?
ROMK mod: 0.0103

How did Cc1ccc2c(N)c(C#N)sc2n1 do in these assays?
ROMK mod: 3.42*; ROMK retest: 0.0809

Results for CCCNC(=O)Nc1nccs1 ?
ROMK mod: 1.69*; ROMK retest: inconclusive

Results for COc1ccc(C(CCNCc2ccc(F)cc2)c2ccc(F)cc2)cc1 (stereo unspecified) ?
ROMK mod: -3.12; Calb biofilm kill: 15.1

How did Cc1ccc(N2C(=O)CC(N3CCN(C4CCc5ccccc5C4)CC3)C2=O)cc1 (stereo unspecified) do in these assays?
ROMK mod: -1.31

What do the screens show for `CCCc1cc(=O)oc2cc(C)cc(O)c12`?
ROMK mod: -1.94

Results for N#Cc1nc(Cc2ccccc2)oc1NCc1ccccc1 ?
ROMK mod: -1.48; Calb biofilm kill: -3.2

How did O=C1NC(=Nc2ccc3ccccc3c2)S/C1=C/c1ccco1 do in these assays?
ROMK mod: 2.6*; Calb biofilm kill: 17.3; ROMK retest: 0.0741

Results for COc1ccc(CNCCC(c2ccc(F)cc2)c2ccc(OC)cc2)cc1 (stereo unspecified) ?
ROMK mod: -4.16*; Calb biofilm kill: 11.1; ROMK retest: 0.0528*

What do the screens show for `CS(=O)(=O)Nc1ccc(C(=O)Nc2ccccc2C(=O)N2CCCC2)cc1`?
ROMK retest: 0.0801

How did C=CCn1c(SCc2csc(C)n2)nc2sc3c(c2c1=O)CCCC3 do in these assays?
ROMK mod: 0.595

How did CC(=O)Cn1ncc(Br)c(Br)c1=O do in these assays?
ROMK mod: 1.03; Calb biofilm kill: 15.6

Results for O=C(CSc1nnc(Cc2cccs2)n1Cc1ccco1)Nc1ccc(Br)cc1 ?
ROMK mod: -2.92*; ROMK retest: inconclusive

How did O=C(Nc1cc(S(=O)(=O)N2CCOCC2)ccc1N1CCOCC1)C1CCCO1 (stereo unspecified) do in these assays?
ROMK mod: -0.306; Calb biofilm kill: 0.2

How did COc1ccc(C(=O)Nc2cc(Cl)ccc2C(=O)O)cc1 do in these assays?
ROMK mod: 0.043; Calb biofilm kill: -1.8

Results for O=c1cc(-c2ccc(O)cc2)oc2ccccc12 ?
ROMK mod: 0.981; Calb biofilm kill: 26.4

How did CCc1ccc(OCC(O)CNC(C)(C)C)cc1 (stereo unspecified) do in these assays?
ROMK mod: -0.0692

How did Cc1nnc2c3ccccc3c(-c3cccc4ccccc34)nn12 do in these assays?
ROMK mod: -0.42

Results for N#CC1=C(N)C(C#N)(C#N)[C@H](c2c(F)cccc2F)[C@H]2CC3(CC=C12)OCCO3 ?
ROMK mod: -3.6*; ROMK retest: 0.0535*

Results for O=c1c2ccccc2c(-c2ccccc2)nn1-c1cc(Cl)cc(Cl)c1 ?
Calb biofilm kill: 18.5; ROMK retest: 0.0774

Results for CCOc1cc(C(c2c(C)[nH][nH]c2=O)c2c(C)[nH][nH]c2=O)ccc1O ?
Calb biofilm kill: -0.4

How did CCOc1cc(/C=N/NC(=O)c2nn(C)cc2Br)ccc1OCc1ccccc1 do in these assays?
ROMK mod: 0.574; Calb biofilm kill: 14.2

How did CCCN1C(=O)/C(=C/c2c(N3CCNC(=O)C3CC(=O)OCC)nc3c(C)cccn3c2=O)SC1=S (stereo unspecified) do in these assays?
Calb biofilm kill: 16.5

How did Cc1nc2cc3c(cc2c(C)c1C(=O)OC(C)C)OCO3 do in these assays?
ROMK mod: -0.119; Calb biofilm kill: 8.4

What do the screens show for `C(#Cc1ccccc1)C[N+]1(CC#Cc2ccccc2)CCCCC1`?
ROMK mod: -0.757; Calb biofilm kill: 19.8

How did COC(=O)c1ccc(C2CC(=O)Nc3cc(OC)c(OC)c(OC)c32)cc1 (stereo unspecified) do in these assays?
ROMK mod: -0.747

How did CCOC(=O)C1CCCN(S(=O)(=O)c2cc(OCC(=O)NC3CCCCC3)c(C)cc2Cl)C1 (stereo unspecified) do in these assays?
ROMK mod: -1.51

How did COc1ccccc1C1CCN(c2ccc([N+](=O)[O-])c(OC)c2)CC1 do in these assays?
Calb biofilm kill: 9.7

Results for CCc1ccccc1NC(=O)Cc1ccc(-n2cccc2)cc1 ?
ROMK mod: -0.0836; Calb biofilm kill: 12.2

Results for CC(C)C(c1nnnn1Cc1ccccc1)N1CCN(Cc2ccc3c(c2)OCO3)CC1 (stereo unspecified) ?
ROMK retest: 0.0556*

Results for COc1ccccc1-n1cc(C(=O)NCC(=O)NCc2ccc(F)cc2)c2ccccc2c1=O ?
ROMK mod: 3.11*; Calb biofilm kill: 29.6; ROMK retest: 0.0849

How did Cc1ccc(C)c(Cc2c(C)nc3c(C(=O)NCc4ccc5c(c4)OCO5)cnn3c2C)c1 do in these assays?
ROMK mod: 0.168

Results for O=S(=O)(c1ccc(S(=O)(=O)N(Cc2cccs2)CC2CCCO2)cc1)N1CCCCC1 (stereo unspecified) ?
ROMK mod: -0.92

How did O=c1c2cc(Cl)ccc2nc(-c2ccc([N+](=O)[O-])cc2)n1O do in these assays?
ROMK mod: 3.51*; Calb biofilm kill: 15.1

Results for Cc1ccc(-n2c3c(c(O)c(-c4ccccc4)c2=O)C(=O)CC(C)(C)C3)cc1 ?
ROMK mod: -1.96; Calb biofilm kill: 1.8

Results for CCC(C)C(=O)Nc1nccs1 (stereo unspecified) ?
Calb biofilm kill: 3.4

How did CCOC(=O)c1cnc2ccc(C)cc2c1Sc1ccc(F)cc1 do in these assays?
ROMK mod: -0.48

What do the screens show for `O=C(N/C(=C\c1ccco1)C(=O)N1CCOCC1)c1ccco1`?
Calb biofilm kill: 5.6

What do the screens show for `CCOC(=O)c1c(C)oc2ccc(NS(=O)(=O)c3ccc4c5c(cccc35)C(=O)N4)cc12`?
ROMK mod: -2.96*; ROMK retest: 0.0838

How did CC(=O)c1c(N2CCN(Cc3ccccc3)CC2)nc(=S)n(Cc2ccccc2)c1C do in these assays?
ROMK mod: -2.46; Calb biofilm kill: 10.6

Results for CC(=O)Nc1ccc(C(=O)NN2C(=O)c3ccccc3C2=O)cc1 ?
ROMK mod: -0.565; Calb biofilm kill: 7.9

What do the screens show for `CCc1ccccc1NC(=O)N[C@@H](C)C(=O)O`?
ROMK mod: 0.904

Results for COc1cccc(CNC(=O)C2CCN(Cc3cnn(-c4ccccc4)c3-n3cccc3)CC2)c1 ?
ROMK mod: -3.54*; ROMK retest: 0.0548*

Results for c1ccc2c(N3CCCCCC3)nc(-c3ccncc3)nc2c1 ?
ROMK mod: -2.79*; ROMK retest: inconclusive
